Results as given in BindingDB's records for doi:10.1021/jm010816q (Eth Zurich, 2001).
pKd: −log10 of the molar value. Residues, ends and D or L forms follow the SMILES beside them.

Legend:
[1] = biological target: Somatostatin receptor type 2 (Homo sapiens, UniProt P30874); assay: Binding assay at human somatostatin receptor 2 (hsst2) expressed in CCL-39 cells using LTT-CST-14-(Tyr10) as radioligand.
In short: (§1)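 Chinese hamster lung fibroblast CCL39 cells stably expressing each hsst receptor; crude membrane homogenates in 10 mM HEPES pH 7.5, 0.5% BSA, 5 mM MgCl2, 5 mg/mL bacitracin. Vacuum filtration, bound radioactivity counted. Triplicate curves fitted by nonlinear regression; pKD reported.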

[2] = biological target: Somatostatin receptor type 3 (Homo sapiens, UniProt P32745); assay: Binding assay at human somatostatin receptor 3 (hsst3) expressed in CCL-39 cells using LTT-CST-14-(Tyr10) as radioligand.; in short: as §1
Somatostatin receptor type 3, sequence (P32745 whole entry): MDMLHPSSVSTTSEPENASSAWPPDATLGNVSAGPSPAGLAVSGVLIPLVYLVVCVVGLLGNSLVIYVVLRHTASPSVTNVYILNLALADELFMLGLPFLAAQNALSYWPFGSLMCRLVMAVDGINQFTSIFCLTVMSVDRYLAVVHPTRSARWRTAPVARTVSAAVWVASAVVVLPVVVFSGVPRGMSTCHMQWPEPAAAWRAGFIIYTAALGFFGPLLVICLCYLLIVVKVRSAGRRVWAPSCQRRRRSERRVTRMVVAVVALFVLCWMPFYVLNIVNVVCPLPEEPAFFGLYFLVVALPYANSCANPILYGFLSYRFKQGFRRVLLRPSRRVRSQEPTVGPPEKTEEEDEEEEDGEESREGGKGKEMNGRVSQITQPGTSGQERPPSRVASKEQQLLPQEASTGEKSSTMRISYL

[3] = biological target: Somatostatin receptor type 1 (Homo sapiens, UniProt P30872); assay: Binding assay at human somatostatin receptor 1 (hsst1) expressed in CCL-39 cells using LTT-CST-14-(Tyr10) as radioligand.; in short: as §1
Somatostatin receptor type 1, sequence (P30872 whole entry): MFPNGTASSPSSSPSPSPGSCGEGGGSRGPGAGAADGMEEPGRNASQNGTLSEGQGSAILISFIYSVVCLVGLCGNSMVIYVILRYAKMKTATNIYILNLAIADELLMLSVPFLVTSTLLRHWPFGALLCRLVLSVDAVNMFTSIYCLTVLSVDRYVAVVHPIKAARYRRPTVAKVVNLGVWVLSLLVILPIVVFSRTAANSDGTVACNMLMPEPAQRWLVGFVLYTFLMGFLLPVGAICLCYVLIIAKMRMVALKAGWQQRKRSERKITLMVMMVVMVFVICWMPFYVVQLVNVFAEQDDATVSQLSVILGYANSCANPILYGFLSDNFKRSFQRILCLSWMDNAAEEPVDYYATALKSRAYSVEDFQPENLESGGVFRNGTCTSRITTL

[4] = biological target: Somatostatin receptor type 5 (Homo sapiens, UniProt P35346); assay: Binding assay at human somatostatin receptor 5 (hsst5) expressed in CCL-39 cells using LTT-CST-14-(Tyr10) as radioligand.; in short: as §1
Somatostatin receptor type 5, sequence (P35346 whole entry): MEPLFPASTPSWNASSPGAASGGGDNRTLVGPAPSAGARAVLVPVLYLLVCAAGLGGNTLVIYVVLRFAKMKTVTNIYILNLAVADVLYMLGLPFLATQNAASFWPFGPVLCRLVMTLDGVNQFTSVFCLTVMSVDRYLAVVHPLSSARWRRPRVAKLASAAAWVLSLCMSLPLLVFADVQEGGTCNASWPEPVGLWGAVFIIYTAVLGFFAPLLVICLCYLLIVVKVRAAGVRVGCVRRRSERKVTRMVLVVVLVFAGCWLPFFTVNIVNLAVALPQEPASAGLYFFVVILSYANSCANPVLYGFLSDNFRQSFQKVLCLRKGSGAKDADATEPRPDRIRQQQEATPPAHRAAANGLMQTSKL

[5] = biological target: Somatostatin receptor type 4 (Homo sapiens, UniProt P31391); assay: Binding assay at human somatostatin receptor 4 (hsst4) expressed in CCL-39 cells using LTT-CST-14-(Tyr10) as radioligand.; in short: as §1
Somatostatin receptor type 4, sequence (P31391 whole entry): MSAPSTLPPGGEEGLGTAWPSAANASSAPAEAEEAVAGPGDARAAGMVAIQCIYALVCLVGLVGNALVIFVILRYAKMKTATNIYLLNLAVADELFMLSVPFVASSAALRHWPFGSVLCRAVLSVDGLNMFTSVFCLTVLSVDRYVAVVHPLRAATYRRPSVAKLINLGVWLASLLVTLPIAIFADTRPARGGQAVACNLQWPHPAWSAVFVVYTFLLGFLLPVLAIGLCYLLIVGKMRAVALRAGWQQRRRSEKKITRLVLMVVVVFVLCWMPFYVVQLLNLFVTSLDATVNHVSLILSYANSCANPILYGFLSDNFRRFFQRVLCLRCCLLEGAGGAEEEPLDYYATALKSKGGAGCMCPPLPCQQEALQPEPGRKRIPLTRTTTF

Somatostatin receptor type 2, sequence (P30874 whole entry): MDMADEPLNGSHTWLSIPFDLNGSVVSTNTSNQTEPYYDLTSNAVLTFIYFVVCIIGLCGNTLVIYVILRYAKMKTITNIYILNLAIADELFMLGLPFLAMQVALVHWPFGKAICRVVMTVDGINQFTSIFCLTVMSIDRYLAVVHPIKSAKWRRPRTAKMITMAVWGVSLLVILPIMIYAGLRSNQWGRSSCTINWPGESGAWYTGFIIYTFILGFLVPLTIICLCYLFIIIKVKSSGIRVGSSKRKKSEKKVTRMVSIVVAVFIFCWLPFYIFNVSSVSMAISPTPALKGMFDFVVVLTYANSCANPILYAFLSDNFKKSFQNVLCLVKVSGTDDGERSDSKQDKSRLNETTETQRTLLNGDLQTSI

| pKd [1] | pKd [2] | pKd [3] | pKd [4] | pKd [5] | Compound |
| --- | --- | --- | --- | --- | --- |
| < 4.00 | < 5.00 | < 4.00 | < 4.00 | < 4.00 | CC(=O)N[C@H](CC(=O)N[C@@H](CCCCN)CC(=O)N[C@H](CC(=O)N[C@H](CC(N)=O)Cc1ccccc1)Cc1c[nH]c2ccccc12)[C@@H](C)O |
| < 4.00 | < 5.00 | < 4.00 | < 4.00 | < 5.00 | CC(=O)N[C@H](C(=O)N[C@@H](CCCCN)C(=O)N[C@@H](Cc1c[nH]c2ccccc12)C(=O)N[C@@H](Cc1ccccc1)C(N)=O)[C@@H](C)O (Ac-TKWF-NH2) |
| < 5.00 | < 5.00 | 4.88 | < 5.00 | 7.08 | CC(=O)N[C@H](CC(=O)NC[C@H](CCCCN)C(=O)N[C@H](CC(=O)N[C@H](CC(N)=O)Cc1ccccc1)Cc1c[nH]c2ccccc12)[C@@H](C)O |
